Test results: ChEMBL document CHEMBL1949567, “Novel synthesis and biological evaluation of enigmols as therapeutic agents for treating prostate cancer” (ACS Med Chem Lett, 2011)
Active and inactive are the calls of the source. The calls are words filed in the database; no cut-off is given here.

Experiments:
LNCaP [1] = test: Cytotoxicity against human LNCAP cells after 24 hrs by WST-1 assay; type: functional, cell-based
How it was run: (§1)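 PC-3 (androgen-independent) and LNCaP (androgen-sensitive) prostate cancer cells treated for 24 h. Cytotoxicity read by WST-1 assay. IC50 calculated from the resulting data.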

PC-3 [2] = test: Cytotoxicity against human PC3 cells after 24 hrs by WST-1 assay; type: functional, cell-based; conditions: PC-3, 24 h; how it was run: as §1
PC-3 [3] = test: Anticancer activity against androgen insensitive human PC3 cells xenografted nude mouse model assessed as decrease in tumor growth rate administered at 10 mg/kg, po once daily administered from day 16 after implantation; type: functional, organism-based; set-up: dose 10 mg/kg
How it was run: (§2)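 Nude mice bearing established PC-3 tumors (n = 10) given 10 mg/kg daily by oral gavage from day 16 after implantation, with vehicle controls. Tumor growth and body weight measured over time. Growth rates compared by mixed model for repeated measurements, weights by ANOVA.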

Mus musculus [4] = test: Toxicity in androgen insensitive human PC3 cells xenografted nude mouse model assessed as body weight change administered at 10 mg/kg, po once daily administered from day 16 after implantation; type: organism-based, PC-3; set-up: dose 10 mg/kg, route oral; conditions: in vivo; how it was run: as §2
[5] = AUC (0 to infinity) in CD-1/Swiss Webster mouse at 10 mg/kg, po by LC/MS/MS analysis; type: ADME, organism-based; set-up: time infinity, dose 10 mg/kg, route oral; conditions: plasma
How it was run: (§3)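 Outbred male Swiss Webster or CD-1 mice, n = 3 per time point, single oral dose of 10 or 30 mg/kg in 10% ethanol/90% olive oil given at 5 mL/kg. Blood drawn from submandibular vein or retro-orbital plexus at set time points. PK parameters calculated from mean plasma concentrations (nM).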

[6] = Apparent oral clearance in CD-1/Swiss Webster mouse at 30 mg/kg, po by LC/MS/MS analysis; type: ADME, organism-based; set-up: dose 30 mg/kg, route oral; conditions: in vivo; how it was run: as §3
[7] = Half life in CD-1/Swiss Webster mouse at 30 mg/kg, po by LC/MS/MS analysis; type: ADME, organism-based; set-up: dose 30 mg/kg, route oral; conditions: in vivo; how it was run: as §3
[8] = Apparent volume of distribution during terminal phase in CD-1/Swiss Webster mouse at 10 mg/kg, po by LC/MS/MS analysis; type: ADME, organism-based; set-up: dose 10 mg/kg, route oral; conditions: in vivo, read-out: Vz/F; how it was run: as §3
[9] = AUC (0 to infinity) in CD-1/Swiss Webster mouse at 30 mg/kg, po by LC/MS/MS analysis; type: ADME, organism-based; set-up: time infinity, dose 30 mg/kg, route oral; conditions: plasma; how it was run: as §3
[10] = AUC (0 to t) in CD-1/Swiss Webster mouse at 10 mg/kg, po by LC/MS/MS analysis; type: ADME, organism-based; set-up: dose 10 mg/kg, route oral; conditions: plasma; how it was run: as §3
[11] = Half life in CD-1/Swiss Webster mouse at 10 mg/kg, po by LC/MS/MS analysis; type: ADME, organism-based; set-up: dose 10 mg/kg, route oral; conditions: in vivo; how it was run: as §3
[12] = Cmax in CD-1/Swiss Webster mouse at 10 mg/kg, po by LC/MS/MS analysis; type: ADME, organism-based; set-up: dose 10 mg/kg, route oral; conditions: in vivo; how it was run: as §3
[13] = AUC (0 to t) in CD-1/Swiss Webster mouse at 30 mg/kg, po by LC/MS/MS analysis; type: ADME, organism-based; set-up: dose 30 mg/kg, route oral; conditions: plasma; how it was run: as §3
[14] = Tmax in CD-1/Swiss Webster mouse at 10 mg/kg, po by LC/MS/MS analysis; type: ADME, organism-based; set-up: dose 10 mg/kg, route oral; conditions: in vivo; how it was run: as §3
[15] = (§4) Apparent volume of distribution during terminal phase in CD-1/Swiss Webster mouse at 30 mg/kg, po by LC/MS/MS analysis; type: ADME, organism-based; set-up: dose 30 mg/kg, route oral; conditions: CD-1/Swiss Webster, in vivo, read-out: Vz/F; how it was run: as §3
[16] = Apparent oral clearance in CD-1/Swiss Webster mouse at 10 mg/kg, po by LC/MS/MS analysis; type: ADME, organism-based; set-up: dose 10 mg/kg, route oral; conditions: in vivo; how it was run: as §3
[17] = Tmax in CD-1/Swiss Webster mouse at 30 mg/kg, po by LC/MS/MS analysis; type: ADME, organism-based; set-up: dose 30 mg/kg, route oral; conditions: in vivo; how it was run: as §3
[18] = Cmax in CD-1/Swiss Webster mouse at 30 mg/kg, po by LC/MS/MS analysis; type: ADME, organism-based; set-up: dose 30 mg/kg, route oral; conditions: in vivo; how it was run: as §3
PC-3 [19] = test: Anticancer activity against androgen insensitive human PC3 cells xenografted nude mouse model assessed as decrease in tumor growth rate administered at 15 mg/kg, ip administered once in a week on day 22 to day 29 after implantation relative to control; type: functional, organism-based; set-up: dose 15 mg/kg
How it was run: (§5)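 Nude mice bearing PC-3 xenografts (n = 15). Daily oral gavage at 10 mg/kg from Day 22 to Day 34 after implantation. Docetaxel 15 mg/kg or vehicle given i.p. on Days 22 and 29, alone or combined with gavage. Tumor growth and body weight followed. Growth analysed by mixed model for repeated measurements, weights by ANOVA.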

LNCaP [20] = test: Anticancer activity against androgen sensitive human LNCAP cells xenografted nude mouse model assessed as reduction in tumor growth rate administered at 10 mg/kg, po once daily after day 14 of implantation measured on day 36 relative to control; type: functional, organism-based; set-up: dose 10 mg/kg
How it was run: (§6)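 Nude mice bearing palpable subcutaneous LNCaP tumors (n = 10–12 per group). Castration or sham surgery on Day 13 after implantation. Daily oral gavage of 10 mg/kg or vehicle from Day 14. Tumor growth followed over time and body weights monitored. Controls sacrificed Day 36 for tumor burden; some groups continued longer. Growth analysed by mixed model for repeated measurements, weights by ANOVA.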

Mus musculus [21] = test: Toxicity in androgen sensitive human LNCAP cells xenografted nude mouse model assessed as body weight change at 10 mg/kg, po once daily after day 14 of implantation; type: organism-based; set-up: dose 10 mg/kg, route oral; conditions: in vivo; how it was run: as §6
PC-3 [22] = test: Anticancer activity against androgen insensitive human PC3 cells xenografted nude mouse model assessed as decrease in tumor growth rate administered at 10 mg/kg, po once daily administered from day 22 to day 34 after implantation relative to control; type: functional, organism-based; set-up: dose 10 mg/kg; how it was run: as §5
PC-3 [23] = test: Anticancer activity against androgen insensitive human PC3 cells xenografted nude mouse model assessed as decrease in tumor growth rate administered at 10 mg/kg, po once daily administered from day 22 to day 34 after implantation coadministered with docetaxel relative to control; type: functional, organism-based; set-up: dose 10 mg/kg; how it was run: as §5
LNCaP [24] = test: Anticancer activity in androgen sensitive human LNCAP cells xenografted castrated mouse model assessed as reduction in tumor growth rate administered at 10 mg/kg, po once daily from day 14 after implantation measured on day 38 relative to control; type: functional, organism-based; set-up: dose 10 mg/kg; how it was run: as §6
Mus musculus [25] = test: as §4; type: ADME, organism-based; set-up: dose 30 mg/kg, route oral; conditions: in vivo; how it was run: as §3
PC-3 [26] = test: Anticancer activity against androgen insensitive human PC3 cells xenografted nude mouse model assessed as decrease in tumor growth rate administered at 10 mg/kg, po once daily administered from day 16 after implantation
Mus musculus [27] = test: Toxicity in androgen sensitive human LNCAP cells xenografted castrated mouse model assessed as body weight change at 10 mg/kg, po once daily after day 14 of implantation; type: organism-based; set-up: dose 10 mg/kg, route oral; conditions: in vivo; how it was run: as §6
Mus musculus [28] = test: Toxicity in androgen insensitive human PC3 cells xenografted nude mouse model assessed as body weight change administered at 10 mg/kg, po once daily administered from day 22 to day 34 after implantation; type: organism-based, PC-3; set-up: dose 10 mg/kg, route oral; conditions: in vivo; how it was run: as §5
[29] = Drug uptake in rat prostate tissue at 100 mg/kg, po; type: ADME, organism-based, Prostate gland; set-up: dose 100 mg/kg, route oral; conditions: in vivo, read-out: Drug uptake

Row | AUC(0-inf) [5] | CL/F [6] | half-life [7] | Vd/F [8] | AUC(0-inf) [9] | AUC(0-t) [10] | half-life [11] | Cmax [12] | AUC(0-t) [13] | Tmax [14] | CL/F [16] | Tmax [17] | Cmax [18] | Compound | IC50 (LNCaP [1]) | IC50 (PC-3 [2]) | Activity (PC-3 [3]) | Activity (Mus musculus [4]) | other results
1 |  |  |  |  |  |  |  |  |  |  |  |  |  | CCCCCCCCCCCCC[C@@H](O)C[C@@H](O)[C@H](C)N | 50 µM | 49.3 µM |  |  | 
2 |  |  |  |  |  |  |  |  |  |  |  |  |  | CCCCCCCCCCCCC[C@@H](O)C[C@H](O)[C@H](C)N | 9.7 µM | 10.2 µM | Active | 0.3% | 
3 | 5.99 µM·h | 83.3 mL/min/kg | 12 h | 117 L/kg | 17.9 µM·h | 3.86 µM·h | 15 h | 232 nM | 13.6 µM·h | 4 h | 83.3 mL/min/kg | 2 h | 1120 nM | CCCCCCCCCCCCC[C@H](O)C[C@H](O)[C@H](C)NC | 25 µM | 10.5 µM |  |  | Vd/F [15]: 90 L/kg
4 |  |  |  |  |  |  |  |  |  |  |  |  |  | CC(=O)O[C@@]12CO[C@@H]1C[C@H](O)[C@@]1(C)C(=O)[C@H](O)C3=C(C)[C@@H](OC(=O)[C@H](O)[C@@H](NC(=O)OC(C)(C)C)c4ccccc4)C[C@@](O)([C@@H](OC(=O)c4ccccc4)[C@H]21)C3(C)C |  |  |  |  | Activity (PC-3 [19]): Active
5 | 2.54 µM·h | 233 mL/min/kg | 5 h | 211 L/kg | 6.96 µM·h | 1.88 µM·h | 11 h | 137 nM | 5.96 µM·h | 2 h | 217 mL/min/kg | 2 h | 705 nM | CCCCCCCCCCCCC[C@H](O)C[C@H](O)[C@H](C)N [ENIGMOL] | 9.7 µM | 10.3 µM | Active |  | Activity (LNCaP [20]): Active; Activity (Mus musculus [21]): < 6%; Activity (PC-3 [22]): Active; Activity (PC-3 [23]): Active; Activity (LNCaP [24]): Active; Vz/F (Mus musculus [25]): 107 L/kg; Activity (PC-3 [26]): Active; Activity (Mus musculus [27]): < 6%; Activity (Mus musculus [28]): 0.3%; concentration [29]: 10000 nM
6 |  |  |  |  |  |  |  |  |  |  |  |  |  | CCCCCCCCCCCCC[C@H](O)C[C@@H](O)[C@H](C)N | 5 µM | 9.7 µM | Active | 0.3% | 
